# Source: PubChem BioAssay (The Scripps Research Institute Molecular Screening Center)
# LEDGF integ inh – blocks HIV-1 LEDGF/p75-dependent DNA integration; TR-FRET IN-LEDGF/p75 DNA integration, Eu/Cy5; inhibition, % at 3.7 µM; 0.64% of 370,000 active;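 active = inhibition above the screen-wide mean plus 3 SD, cut at about 13% in these data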;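 note: signal is the Cy5 over europium emission ratio at 671 and 618 nm; 0% = plate median of compound wells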
# MBD2 DNA inh – MBD2-methylated oligo binding inhibition | 0.31% of 370,000 active | inhibition, % at 4.4 µM | Q9UBB5 | TR-FRET, MBD2 binding to methylated oligonucleotide | AID 686964; in the data active = inhibition above about 13%
# TDP2 absorb – blocks human TDP2 phosphodiesterase activity. 0.34% of 370,000 active. AID 720702. O95551. inhibition, % at 12.8 µM. recombinant TDP2, T5PNP hydrolysis, p-nitrophenol absorbance 415 nm;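 active = inhibition above the mean of all tested compounds plus 3 SD, set per campaign, cut at about 25% in these data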;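 note: 0% = DMSO with enzyme and 100% = buffer with substrate but no TDP2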
#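 Test system: human TDP2 enzyme; Input: 120 nM TDP2 per well; Buffer or medium: Mg2+-containing Tris-HCl buffer, pH 7.5; Reagent: 5 mM T5PNP; Dosing: 12.8 µM single point, 1% DMSO; Incubation: reaction 2 h, 37 °C; Detection: p-Nitrophenol epi absorbance; Read-out: % inhibition relative to enzyme-containing and enzyme-free wells; Replicates: single well per compound.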
# UHRF1 MBD2 ctr – UHRF1 methyl-DNA binding inhibition. Q96T88. UHRF1 binding to methylated oligo, TR-FRET. inhibition, % at 4.4 µM. 0.75% of 370,000 active; in the data active = inhibition above about 21%;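 note: UHRF1 SRA domain binding a hemimethylated CpG hairpin DNA probe; 0% = median of test compound wells and 100% = reference inhibitor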
# SIAE primary – blocks human sialic acid acetylesterase; Q9HAT2; SIAE FP-Rh probe binding, fluorescence polarization; inhibition, % at 9.66 µM; 0.69% of 370,000 active; AID 1053197;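 active = inhibition above a cutoff: mean of compounds within the control limits plus 3 SD of those, cut at about 17% in these data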;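 note: 0% = plate median of compound wells and 100% = probe without SIAE protein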
# Target sequence (Q9HAT2 whole entry, looked up): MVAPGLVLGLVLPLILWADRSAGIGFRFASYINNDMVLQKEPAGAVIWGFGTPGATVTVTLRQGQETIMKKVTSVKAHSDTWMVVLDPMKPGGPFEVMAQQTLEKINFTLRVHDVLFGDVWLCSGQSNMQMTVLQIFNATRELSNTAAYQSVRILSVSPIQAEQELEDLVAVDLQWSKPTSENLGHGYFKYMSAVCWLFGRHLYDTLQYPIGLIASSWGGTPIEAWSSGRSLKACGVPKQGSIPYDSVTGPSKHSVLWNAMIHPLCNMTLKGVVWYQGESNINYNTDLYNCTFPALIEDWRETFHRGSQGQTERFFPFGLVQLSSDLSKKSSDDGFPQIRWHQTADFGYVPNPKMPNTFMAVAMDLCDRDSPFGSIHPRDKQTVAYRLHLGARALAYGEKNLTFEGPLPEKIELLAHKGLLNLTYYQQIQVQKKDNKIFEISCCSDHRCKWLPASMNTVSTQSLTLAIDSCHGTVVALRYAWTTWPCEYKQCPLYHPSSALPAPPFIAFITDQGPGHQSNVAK
# PRMT1 FP inh – PRMT1 (human) inhibition, primary screen | 1.3% of 370,000 active | recombinant PRMT1, activity-based probe fluorescence polarization | inhibition, % at 2.79 µM | AID 652257;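 active = inhibition above about 21% made by adding two undisclosed values, limit read from the data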
# TDP2 inh conf – confirmation of human TDP2 inhibitors; shares compounds with TDP2 absorb; recombinant human TDP2, absorbance read-out; inhibition, % at 12.8 µM; 22% of 1,100 active; in the data active = inhibition above about 25%;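 note: 0% = vehicle with enzyme and 100% = no enzyme buffer only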
# * = called active by the depositor; nt = no result shown. Most compounds without a hit are left out; they make up all but 3.3% or so of the library.
SMILES,LEDGF integ inh,MBD2 DNA inh,TDP2 absorb,UHRF1 MBD2 ctr,SIAE primary,PRMT1 FP inh,TDP2 inh conf
O=C1CC2c3cc(-c4cc5ccccc5o4)ccc3CCN2C(=O)CN1Cc1ccccc1 (stereo not drawn),-0.6,-1.6,0.2,-0.9,-5.1,-1.3,nt
Cc1nn(-c2ccccc2)c(N)c1C1(O)C(=O)Nc2ccc([N+](=O)[O-])cc21 (stereo not drawn),-4.2,0.5,32.8*,-3.8,8.1,2.3,-3.9
CC1CCN(C2CCN(C(=O)c3ccccc3F)CC2)CC1,0.4,-3.9,28.2*,1.3,4.8,-0.9,7.5
CCCC[C@H](C(=O)N(C)c1cccc(OC)c1)[C@@H](O)c1ccc2ccccc2c1,-0.5,-2.5,-6.3,0.1,-6.1,-1.3,nt
COCC(C)n1c(C)cc(C(=O)CN2c3cccc4cccc(c34)S2(=O)=O)c1C (stereo not drawn),4.0,-1.0,-2.3,3.0,7.4,-1.4,nt
COc1ccc(CCN2C(=O)CN(Cc3ccccc3)CC2=O)cc1OC,-6.2,3.0,2.3,0.6,6.0,1.2,nt
COc1ccc(Nc2nc3ccccc3n3cnnc23)cc1Cl,1.0,1.8,25.8*,-4.7,12.1,-2.9,-4.0
CCCCOc1ccc(C(=O)n2ccc3ccc(-c4ccc5ccn(Cc6cccc(C(=O)OC)c6)c5c4)cc32)cc1,-2.2,1.1,0.7,-2.1,-9.3,2.2,nt
COc1ccc(Cc2nc3ccc(C(=O)N4CCCCC4CCO)cc3o2)cc1 (stereo not drawn),-2.6,3.4,24.8*,-2.8,7.0,2.4,10.2
CC(=O)OCCCNc1cc(Sc2ccc(C)cc2)c2nonc2c1[N+](=O)[O-],-1.8,-0.2,-5.4,0.5,-6.1,-0.9,nt
Cc1ccc(NC(=O)CN2C(=O)NC3(CCc4ccccc43)C2=O)cc1S(=O)(=O)N1CCCCC1 (stereo not drawn),2.6,2.3,89.8*,-2.0,-6.4,0.4,-13.4
C#CCN1CC(N(C)CCOC(=O)c2ccc(C(C)(C)C)cc2)CS1(=O)=O (stereo not drawn),-6.0,7.4,5.4,-1.6,3.7,5.9,nt
COc1ccccc1C1C([N+](=O)[O-])=CC([N+](=O)[O-])=CN1C (stereo not drawn),3.0,-7.7,-2.3,-11.2,2.5,0.2,nt
COC(=O)c1ccc(-c2ccc(C(c3c(C)[nH][nH]c3=O)c3c(C)[nH][nH]c3=O)o2)cc1,10.4,2.0,25.5*,17.1,8.7,10.6,25.4*
CC1=NN(c2ccccc2)C(=O)C1=C(C)C,4.8,-6.2,37.1*,-7.1,-7.1,2.7,12.2
O=C(NC1(O)C(=O)c2ccccc2C1=O)c1c(Cl)cccc1Cl,-2.8,-4.3,71.2*,3.1,-4.2,4.8,79.3*
N#Cc1c(N)nc2c(c1-c1cccnc1)CCCCC2,-3.0,-1.5,-9.9,0.0,-3.3,-1.8,nt
Cc1ccc(S(=O)(=O)N(C)[C@H]2C[C@H]3c4cc(N5CCOCC5)ccc4CCN3C[C@H]2[C@H](C)O)cc1,2.2,2.0,-12.9,0.8,-3.1,-1.4,nt
O=C(O)/C=C/C(=O)Nc1ccc(O)cc1,14.3*,-3.4,34.3*,-4.8,6.9,18.8,30.8*
Cc1cc(C)c(OCCOCCN2CCN(C)CC2)c(Cl)c1,2.2,2.4,28.9*,1.5,6.0,-0.3,10.6
COc1ccccc1CN1CCN(Cc2ccco2)CC1,5.2,-2.1,28.3*,0.4,5.6,4.7,5.0
Cc1[nH][nH]c(=O)c1C(c1ccc(-c2cccc(C(=O)O)c2)o1)c1c(C)[nH][nH]c1=O,12.8,-0.5,63.4*,13.1,10.3,20.8,30.8*
COc1ccc(N(C(=O)Cn2nnc(-c3ccccc3F)n2)C(C(=O)NCC2CCCO2)c2ccc(Cl)cc2)cc1 (stereo not drawn),0.8,-2.3,26.3*,-2.5,-2.0,-3.1,2.4
CCCCCCCCNS(=O)(=O)CC1NCc2ccccc21 (stereo not drawn),-1.1,-3.1,6.7,-11.1,-2.6,-1.8,nt
Nc1nc(SCC(=O)N2N=C3/C(=C\c4ccco4)CCCC3C2c2ccco2)n[nH]1 (stereo not drawn),2.0,-6.1,-10.1,-1.0,-0.6,5.3,nt
SMILES,LEDGF integ inh,MBD2 DNA inh,TDP2 absorb,UHRF1 MBD2 ctr,SIAE primary,PRMT1 FP inh,TDP2 inh conf
CS(=O)(=O)c1cccc(C(=O)Nc2cccc(-c3nc4ccccc4[nH]3)c2)c1,2.0,2.9,25.4*,20.8*,-54.8,4.4,7.0
Nc1ccccc1SCC1CSc2nc3ccccc3c(=O)n21 (stereo not drawn),-1.3,-6.0,1.6,-1.2,3.3,1.1,nt
Cc1[nH][nH]c(=O)c1C(c1ccc(-c2ccccc2C(=O)O)o1)c1c(C)[nH][nH]c1=O,5.9,0.3,45.4*,13.1,0.5,9.8,39.2*
CCOc1ccc2[nH]c3nc(SCC(=O)OC(C)C)nnc3c2c1,0.5,-4.9,24.9*,1.1,5.5,-2.1,3.7
O=S(=O)(CCSc1nc2ccccc2o1)c1nc2ccccc2s1,-1.7,0.0,-3.8,0.6,3.0,-2.2,nt
Cc1ccccc1-n1ncc2c1CC(C)(C)CC2NC(=O)CCn1cncn1 (stereo not drawn),1.7,3.9,82.1*,-1.5,9.9,1.0,5.1
COCc1cn(-c2cccc(-c3noc4c3C(=O)N(CC(=O)N3CCOCC3)CC4)c2)nn1,-1.0,-0.1,3.2,-0.3,0.3,-0.2,nt
O=c1[nH]c(Nc2ccccc2)cc2ccccc12,36.5*,-3.9,68.9*,1.9,-1.3,3.5,66.4*
COc1ccccc1Cc1c(C2CCCCC2)nc2c(C)cc(Br)cn12,-3.0,6.3,-0.8,13.6,-7.2,4.2,nt
CC1CCN(CCOc2cc(Cl)ccc2Cl)CC1,-0.5,2.1,24.6*,-3.2,-1.9,-0.2,1.4
COc1cccc(C2=CC(=O)C[C@H](c3ccc(F)cc3)C2)c1,0.7,5.3,0.0,-2.1,6.5,-1.5,nt
N#Cc1c(-c2ccccc2)cc(-c2ccc(O)cc2)nc1N,2.6,-1.8,28.8*,-2.3,-7.8,-2.8,-5.1
Cc1cc(=O)n(-c2ccc(C(=O)O)cc2)[nH]1,-2.5,-3.8,22.2,0.5,4.8,1.6,nt
O=C(COc1ccccc1)NCc1nnc(SCC(=O)Nc2nccs2)n1-c1ccccc1,-1.7,5.7,6.5,-1.0,-3.3,-2.5,nt
CC1(c2nnnn2Cc2ccccc2)CCCC(=O)N1Cc1cccs1 (stereo not drawn),1.9,-0.8,1.3,2.5,-2.8,-3.2,nt
Cc1nnc(NC(=O)CSc2nnc(C)n2Cc2ccccc2)s1,-4.3,5.4,-3.2,4.3,1.4,0.2,nt
Cc1c(C(c2cc(O)ccc2Cl)c2c(C)n(C)n(-c3ccccc3)c2=O)c(=O)n(-c2ccccc2)n1C,0.2,0.4,28.8*,0.2,-2.5,5.0,11.7
CCOC(=O)c1c(C)sc2c1N(C(=O)CN(CC)CC)c1cc(Cl)ccc1S2,-0.5,-2.6,-11.2,-3.8,0.9,0.7,nt
Cc1ccc(C(=O)NCCONC(=O)c2ccc(C)cc2)cc1,-0.5,-0.2,25.3*,0.3,6.0,-4.0,-5.8
